The sample as a whole holds a higher share of hits than the screen did.
HCT116 bCat-KO: beta-catenin-lacking colon tumor cell growth suppression. HCT116 beta-catenin knockout viability, CellTiter-Glo, 60 h; hits give low values. viability, % at 10 µM. 1.5% of 140,000 active. AID 818;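 active = viability at or under a set limit, the compound median less 4 SD, cut at about 6% in these data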
Pyk2 oligo antag: Pyk2 (human) oligomerization antagonism; Q14289; Q293 cells, Pyk2 FERM NanoBiT luminescence; hits give low values; z-score (the deposit names both 25 µM and 10 µM); 0.83% of 99,000 active; AID 1347419;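 active = Z-score of -3 or lower, scaled per plate to the spread of control and sample wells; inactive = z-score above -3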;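 also: negative z-score means lost luminescence so less FERM oligomerization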
Target sequence (Q14289 whole entry, looked up): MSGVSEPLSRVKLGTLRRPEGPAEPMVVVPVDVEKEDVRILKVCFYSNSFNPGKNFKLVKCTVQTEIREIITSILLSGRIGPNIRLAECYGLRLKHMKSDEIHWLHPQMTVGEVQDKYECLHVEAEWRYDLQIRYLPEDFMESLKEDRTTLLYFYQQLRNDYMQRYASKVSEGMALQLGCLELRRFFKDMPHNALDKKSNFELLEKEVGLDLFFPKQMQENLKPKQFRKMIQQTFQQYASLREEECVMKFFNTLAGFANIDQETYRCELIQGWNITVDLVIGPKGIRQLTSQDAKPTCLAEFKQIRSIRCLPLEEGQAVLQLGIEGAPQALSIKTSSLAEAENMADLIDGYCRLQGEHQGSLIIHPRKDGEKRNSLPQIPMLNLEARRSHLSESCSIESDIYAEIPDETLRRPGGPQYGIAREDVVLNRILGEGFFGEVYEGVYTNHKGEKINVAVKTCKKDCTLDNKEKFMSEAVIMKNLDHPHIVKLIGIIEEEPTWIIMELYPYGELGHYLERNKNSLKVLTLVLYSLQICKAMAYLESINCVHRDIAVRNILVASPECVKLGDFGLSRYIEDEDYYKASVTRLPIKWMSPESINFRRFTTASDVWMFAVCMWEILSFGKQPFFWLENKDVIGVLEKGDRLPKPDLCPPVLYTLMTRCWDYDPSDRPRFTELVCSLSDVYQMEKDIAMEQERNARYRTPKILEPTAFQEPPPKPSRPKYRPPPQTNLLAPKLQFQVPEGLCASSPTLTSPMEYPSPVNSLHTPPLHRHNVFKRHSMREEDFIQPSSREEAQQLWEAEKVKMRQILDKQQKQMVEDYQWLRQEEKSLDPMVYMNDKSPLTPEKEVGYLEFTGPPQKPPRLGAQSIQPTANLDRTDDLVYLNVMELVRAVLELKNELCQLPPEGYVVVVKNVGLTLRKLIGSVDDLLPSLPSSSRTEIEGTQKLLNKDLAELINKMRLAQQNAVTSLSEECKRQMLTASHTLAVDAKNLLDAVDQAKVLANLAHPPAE
PTEN del growth: growth suppressors of cells with PTEN tumor suppressor deletion; 1.2% of 140,000 active; HCT116 PTEN-null viability, CellTiter-Glo, 60 h; hits give low values; viability, % at 10 µM;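 active = viability at or below a set limit, 4 SD under the median of all tested compounds, cut at about 3.7% in these data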;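 also: PTEN knockout HCT116 line with beta catenin targeted HCT116 as companion control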
HUVEC prolif 384: blocks proliferation of human endothelial cells; 1.1% of 86,000 active; HUVEC proliferation, CellTiter-Glo luminescence, 72 h; hits give low values; viability, % at 10 µM (by protocol); AID 648;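 active = viability at or below 30%; inactive = viability above 30%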
H69AR growth 86K: growth inhibitors of human H69AR lung tumor cells. viability, % at 10 µM. 6% of 85,000 active. H69AR lung tumor viability, ATP luminescence, 72 h; hits give low values;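 active = viability at or below 40%; inactive = viability above 40%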;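 also: multidrug resistant small cell line overexpressing MRP-1 efflux transporter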
Lung fibro prol: blocks proliferation of human lung fibroblasts. LL 47 human lung fibroblast viability, ATP luminescence; hits give low values. viability, % at 10 µM. 1.1% of 85,000 active. AID 719;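 active = viability at or below 50% in the single dose screen; inactive = viability above 50%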;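 also: compound exposure lasted 72 h before the ATP readout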
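Benchmarks: Cell-only wells, no compound | Test system: LL 47 human lung fibroblasts, passage 12 or lower | Input: 1,150 cells/well | Measured by: CellTiter-Glo luminescence measuring cellular ATP | Medium: IMEM, 15% FBS supplement | Schedule: Overnight attachment after seeding, then 72 h compound exposure at 37 °C | Doses: Compound addition at 0.1% DMSO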
A number is an active result; – = inactive; · = no result shown.

SMILES	HCT116 bCat-KO	Pyk2 oligo antag	PTEN del growth	HUVEC prolif 384	H69AR growth 86K	Lung fibro prol
O=C(NCCN1CCCC1)c1ccc(CS(=O)(=O)c2c(Cl)cccc2Cl)o1	–	·	–	–	–	–
Cc1ccc(SCC(=O)Nc2ccc(-c3nnc(-c4ccco4)o3)cc2)cc1	–	–	–	·	·	·
COc1ccc(NC(=O)c2nc[nH]c2C(=O)Nc2ccccc2C)cc1	–	–	–	–	20	–
O=C(NN1C(=O)c2cc(Br)ccc2NC1c1cc(Br)cc(Br)c1O)c1ccncc1 (stereo not given)	–	·	–	·	·	·
C=CCOc1c(Cl)cc(C2NC(=O)NC(C)=C2C(=O)OC)cc1Cl (stereo not given)	–	–	–	–	32	–
COc1cccc2c(=O)c(SC(F)(F)C(F)C(F)(F)F)c(C)[nH]c12 (stereo not given)	–	–	–	–	17	–
O=C(Nc1ccc(Cl)c(Cl)c1)C1=Cc2ccccc2OC1	2.6	–	2.6	–	16	–
Cc1cccc(S(=O)(=O)NC(Cc2c[nH]c3ccccc23)C(=O)O)c1 (stereo not given)	–	·	–	·	·	·
O=C(Nc1ccc([N+](=O)[O-])cc1)c1nc[nH]c1C(=O)NC1CCCCC1	2.8	·	1.2	·	·	·
CC(CN1CCOCC1)OC(=O)c1ccc(Br)cc1 (stereo not given)	2.8	–	2.4	–	0.6	6.3
Nc1nc2ccc(S(=O)(=O)c3ccc4nc(N)sc4c3)cc2s1	–	–	–	–	–	–
CCc1ccc(S(=O)(=O)/N=C2/C=C(Sc3ncn[nH]3)C(=O)c3ccccc32)cc1	2.5	·	3.4	·	·	·
CCC(C)(C)C1CCc2c(sc(NC(=O)c3cccs3)c2C(N)=O)C1 (stereo not given)	–	–	–	–	–	–
Cc1cccc(-c2nc(CN3CCCC(C(=O)NC4CCCCC4)C3)c(C)o2)c1 (stereo not given)	–	–	–	–	39	–
O=[N+]([O-])c1ccc(Sc2cccc3cccnc23)cc1	–	–	–	–	–	–
Cc1nn(-c2ccccc2)c(C)c1C(=O)OCC(=O)N1c2ccccc2NC(=O)C1(C)C	–	–	–	–	16.9	–
O=C(Nc1cccc(Cl)c1)Nc1nnc(CC2=CCCCC2)s1	–	·	3.4	·	·	·
CCC(C)NC(=O)COC(=O)c1oc2ccccc2c1CSc1ccc(Cl)cc1 (stereo not given)	–	·	–	·	·	·
COc1ccc(-n2nc(C(=O)Nc3ccc(OC)c(OC)c3)c3c4ccccc4n(C)c3c2=O)cc1	3.7	–	3.5	–	9.2	–
CC1=C(C(=O)OC2CCCCC2)C(c2cccnc2)n2nnnc2N1 (stereo not given)	–	·	–	–	–	–
Cc1nc2c(n1C1CCCCC1)C(=O)c1ccccc1C2=O	–	–	–	·	·	·
CC(C)OC(=O)[C@H]1[C@H](c2ccc(Cl)cc2)[C@@](C#N)(C(N)=O)[C@@H]2C=CC(C(N)=O)=CN21	–	–	–	–	–	–
O=C(OCC(=O)c1ccccc1Cl)c1cnccn1	–	·	–	·	·	·
Cc1ccc(-c2csc3nnc(SCC(=O)Nc4nsc(-c5ccccc5)n4)n23)cc1	–	–	–	–	–	–
CCOC(=O)c1ccc(CNC(=O)c2cc3cccc(OC)c3oc2=O)o1	·	·	·	–	–	–
SMILES	HCT116 bCat-KO	Pyk2 oligo antag	PTEN del growth	HUVEC prolif 384	H69AR growth 86K	Lung fibro prol
CCCC1CCC(C(=O)Nn2c(C)nc3ccccc3c2=O)CC1 (stereo not given)	–	–	–	–	–	–
Cc1ccc(C)c(N2CCN(C(=O)c3ccc(CS(=O)(=O)c4ccccc4C)o3)CC2)c1	–	–	–	–	15	–
CCOc1ccc2noc3c2c1C(=O)c1ccccc1-3	–	–	–	·	·	·
Cc1ccc(Nc2c([N+](=O)[O-])cc(C(=O)N3CC(=O)Nc4ccccc43)cc2[N+](=O)[O-])c(C)c1	–	-3.4	–	·	·	·
Cn1ccnc1SCC(=O)c1ccc(Br)cc1	–	–	–	–	29	–
CCN(CC)S(=O)(=O)c1cccc(-c2nnc(SCCCC(=O)c3ccccc3)o2)c1	–	–	–	–	32.0	–
Cc1ccc(S(=O)(=O)N2CCN(C(=O)CSc3ncc(C(F)(F)F)cc3Cl)CC2)cc1	–	–	–	–	6.2	–

Bioassay records as filed in PubChem BioAssay.
